Tests used:
TNK1 [1] = biological target: T1, TNK1 (Homo sapiens, UniProt Q13470); experiment: Inhibitory effect on TNK1 in vitro and in vivo
T1 sequence (Q13470 1-666): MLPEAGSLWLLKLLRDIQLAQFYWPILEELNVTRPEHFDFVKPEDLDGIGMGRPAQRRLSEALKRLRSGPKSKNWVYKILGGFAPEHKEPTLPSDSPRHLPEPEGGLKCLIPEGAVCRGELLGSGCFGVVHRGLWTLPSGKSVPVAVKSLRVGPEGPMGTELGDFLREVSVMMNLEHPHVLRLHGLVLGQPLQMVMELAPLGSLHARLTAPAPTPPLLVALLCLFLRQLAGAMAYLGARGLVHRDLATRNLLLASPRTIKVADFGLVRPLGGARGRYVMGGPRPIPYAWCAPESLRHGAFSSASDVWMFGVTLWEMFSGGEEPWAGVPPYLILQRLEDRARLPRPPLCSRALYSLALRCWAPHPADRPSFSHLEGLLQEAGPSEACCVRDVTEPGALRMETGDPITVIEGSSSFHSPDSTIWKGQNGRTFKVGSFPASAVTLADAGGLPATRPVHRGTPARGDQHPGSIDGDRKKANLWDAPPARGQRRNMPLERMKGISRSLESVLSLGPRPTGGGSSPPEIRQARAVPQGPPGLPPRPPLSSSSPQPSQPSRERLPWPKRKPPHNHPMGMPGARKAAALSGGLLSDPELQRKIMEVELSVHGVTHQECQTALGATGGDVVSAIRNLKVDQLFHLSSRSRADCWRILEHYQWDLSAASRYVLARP

PLK4 = biological target: T2, PLK4 (Homo sapiens, UniProt O00444); experiment: in vitro ATP-site competition binding assay, panel of 402 kinases; conditions: 10 μM inhibitor
T2 sequence (O00444 1-970): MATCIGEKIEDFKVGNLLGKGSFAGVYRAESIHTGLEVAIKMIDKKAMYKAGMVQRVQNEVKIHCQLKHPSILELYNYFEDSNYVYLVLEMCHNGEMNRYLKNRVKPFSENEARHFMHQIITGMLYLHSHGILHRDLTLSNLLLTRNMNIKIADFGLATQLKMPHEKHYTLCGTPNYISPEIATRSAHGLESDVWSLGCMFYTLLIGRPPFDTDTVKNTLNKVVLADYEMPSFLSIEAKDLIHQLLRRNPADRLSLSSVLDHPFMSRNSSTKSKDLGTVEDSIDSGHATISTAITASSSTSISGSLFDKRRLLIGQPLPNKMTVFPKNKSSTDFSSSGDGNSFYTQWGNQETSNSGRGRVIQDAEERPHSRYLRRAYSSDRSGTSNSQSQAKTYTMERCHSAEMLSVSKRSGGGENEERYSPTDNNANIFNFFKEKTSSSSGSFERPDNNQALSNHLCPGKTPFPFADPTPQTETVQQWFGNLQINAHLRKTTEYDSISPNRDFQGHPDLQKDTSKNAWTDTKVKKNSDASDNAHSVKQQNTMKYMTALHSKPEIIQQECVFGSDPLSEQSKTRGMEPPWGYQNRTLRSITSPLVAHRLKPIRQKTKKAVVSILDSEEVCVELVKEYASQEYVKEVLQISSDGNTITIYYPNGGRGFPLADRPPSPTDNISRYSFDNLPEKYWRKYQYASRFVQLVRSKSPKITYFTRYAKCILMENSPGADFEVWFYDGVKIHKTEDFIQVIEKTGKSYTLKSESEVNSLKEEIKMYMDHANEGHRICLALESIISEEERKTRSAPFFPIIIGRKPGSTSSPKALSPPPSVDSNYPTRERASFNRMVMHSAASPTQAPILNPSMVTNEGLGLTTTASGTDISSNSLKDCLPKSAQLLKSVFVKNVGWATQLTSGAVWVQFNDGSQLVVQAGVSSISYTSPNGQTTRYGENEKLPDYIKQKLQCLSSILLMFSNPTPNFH

BMK1 [2] = biological target: T3, BMK1 (Homo sapiens, UniProt Q13164); experiment: A549 xenograft: BMK1 activation and p21 in tumor homogenates; assay type: in vivo; conditions: Nod/Scid mice, 50 mg/kg twice a day, 2 days
Target sequence in this assay (Q13164 whole entry): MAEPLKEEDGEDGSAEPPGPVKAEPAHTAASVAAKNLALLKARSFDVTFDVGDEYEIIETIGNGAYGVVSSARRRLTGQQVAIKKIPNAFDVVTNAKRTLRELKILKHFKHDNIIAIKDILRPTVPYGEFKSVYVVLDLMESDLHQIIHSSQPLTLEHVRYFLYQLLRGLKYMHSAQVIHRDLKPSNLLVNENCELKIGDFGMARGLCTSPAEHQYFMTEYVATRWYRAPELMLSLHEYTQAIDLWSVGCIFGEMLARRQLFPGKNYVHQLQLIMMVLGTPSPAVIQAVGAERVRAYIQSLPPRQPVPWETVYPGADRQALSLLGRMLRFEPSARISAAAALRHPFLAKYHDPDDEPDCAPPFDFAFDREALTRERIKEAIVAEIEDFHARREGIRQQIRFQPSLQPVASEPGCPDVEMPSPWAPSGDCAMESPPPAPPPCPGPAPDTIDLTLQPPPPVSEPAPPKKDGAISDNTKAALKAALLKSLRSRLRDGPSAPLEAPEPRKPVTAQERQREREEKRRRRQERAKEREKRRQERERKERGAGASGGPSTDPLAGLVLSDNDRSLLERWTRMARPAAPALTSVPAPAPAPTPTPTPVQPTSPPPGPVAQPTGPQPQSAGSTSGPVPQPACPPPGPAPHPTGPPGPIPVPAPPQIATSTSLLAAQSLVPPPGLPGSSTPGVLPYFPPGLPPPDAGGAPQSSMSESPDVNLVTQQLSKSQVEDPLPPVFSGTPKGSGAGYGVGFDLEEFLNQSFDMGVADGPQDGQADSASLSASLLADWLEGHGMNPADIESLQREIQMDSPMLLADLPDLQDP

HeLa cells = experiment: HeLa cell proliferation, MTT assay; assay type: cell-based, human; conditions: 5 μM, 48 hr, compared with Ad-BMK1(AEF)
TNK1 [3] = biological target: T1, TNK1; experiment: in vitro ATP-site competition binding assay, panel of 402 kinases; conditions: 10 μM inhibitor
BMK1 [4] = biological target: T3, BMK1; experiment: in vitro kinase assay of BMK1 immunoprecipitated from HEK293 cells; assay type: biochemical; conditions: BMK1 immunoprecipitated from HEK293 co-transfected with MEK5D and BMK1
Target sequence in this assay (Q13164 whole entry, species assumed): as the sequence (Q13164 whole entry) above

p21 expression = p21 expression in MEF cells, western blot; assay type: cell-based; conditions: 5 μM, 16 hours
Summary of the method: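 Pml+/+ and Pml−/− MEFs were treated with or without test compound (5 μM) for 16 hr. Lysates were western-blotted with anti-p21 antibody. p21 was quantified by densitometry, normalised to GAPDH, and expressed relative to untreated Pml+/+ cells (set to 1). n = 5; Student's t test.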

DCAMKL1 = biological target: T4, DCAMKL1 (Homo sapiens, UniProt O15075); experiment: in vitro ATP-site competition binding assay, panel of 402 kinases; conditions: 10 μM inhibitor
T4 sequence (O15075 1-740): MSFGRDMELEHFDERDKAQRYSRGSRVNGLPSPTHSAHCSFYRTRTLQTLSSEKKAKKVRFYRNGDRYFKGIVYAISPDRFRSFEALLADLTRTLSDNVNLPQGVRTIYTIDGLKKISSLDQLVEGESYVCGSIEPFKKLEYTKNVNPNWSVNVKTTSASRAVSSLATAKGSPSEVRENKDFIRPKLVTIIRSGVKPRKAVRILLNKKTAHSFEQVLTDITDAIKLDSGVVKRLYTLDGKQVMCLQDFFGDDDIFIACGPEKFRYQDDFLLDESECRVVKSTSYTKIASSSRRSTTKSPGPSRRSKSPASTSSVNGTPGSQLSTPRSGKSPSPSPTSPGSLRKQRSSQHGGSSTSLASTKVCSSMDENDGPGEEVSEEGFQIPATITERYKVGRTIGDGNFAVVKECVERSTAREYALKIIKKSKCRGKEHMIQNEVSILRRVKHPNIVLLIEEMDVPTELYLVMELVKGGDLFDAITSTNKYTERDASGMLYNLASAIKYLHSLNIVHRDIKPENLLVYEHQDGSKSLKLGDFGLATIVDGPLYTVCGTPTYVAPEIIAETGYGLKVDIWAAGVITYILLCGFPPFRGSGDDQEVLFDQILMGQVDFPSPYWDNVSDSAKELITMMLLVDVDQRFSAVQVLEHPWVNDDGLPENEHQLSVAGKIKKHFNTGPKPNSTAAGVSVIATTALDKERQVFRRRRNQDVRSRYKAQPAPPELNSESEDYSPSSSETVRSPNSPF

[5] = mouse, in vivo, ip, 50 mg/kg
[6] = system: BMK1-dependent transactivating activity of MEF2C; experiment: Trans-reporter assay of BMK1-dependent MEF2C transactivating activity in HEK293; assay type: cell-based; conditions: HEK293, 5 μM for 16 hr, luciferase

CCOc1cc(N2CCC(O)CC2)ccc1Nc1ncc2c(n1)N(C)c1ccccc1C(=O)N2C [XMD8-92]
inhibitory effect on TNK1 (TNK1 [1]): no significant inhibitory effect | displacement by XMD8-92 (PLK4): greater than 90% | BMK1 activation in tumors (BMK1 [2]): effectively inhibit | p21 expression in tumors (BMK1 [2]): induce | extent of inhibition of proliferation (HeLa cells): indistinguishable from that by dominant negative BMK1 | displacement by XMD8-92 (TNK1 [3]): greater than 90% | BMK1 activity in in vitro kinase assays (BMK1 [4]): significantly reduced | p21 expression (p21 expression; Pml+/+ MEF cells): significantly induced | induction of p21 in PML null cells (p21 expression; Pml-/- MEF cells): substantially reduced | displacement by XMD8-92 (DCAMKL1): greater than 90% | tolerability [5]: well tolerated | BMK1-dependent transactivating activity of MEF2C [6]: dramatically reduced

— article PMC2939729 (Cancer cell, 2010)
